Results from ChEMBL document CHEMBL1123413, “Synthesis and biological evaluation of 1-(1,2-benzisothiazol-3-yl)- and (1,2-benzisoxazol-3-yl)piperazine derivatives as potential antipsychotic agents” (J Med Chem, 1986).

How the values were obtained:
[1] = biological target: D(2) dopamine receptor (Rattus norvegicus, UniProt P61169); assay: In vitro affinity for rat striatal Dopamine receptor D2 labeled with [3H]spiperone
[2] = biological target: T1, Adrenergic receptor alpha-1 (Rattus norvegicus, UniProt P15823+P23944+P43140)
T1 sequence (P15823 whole entry): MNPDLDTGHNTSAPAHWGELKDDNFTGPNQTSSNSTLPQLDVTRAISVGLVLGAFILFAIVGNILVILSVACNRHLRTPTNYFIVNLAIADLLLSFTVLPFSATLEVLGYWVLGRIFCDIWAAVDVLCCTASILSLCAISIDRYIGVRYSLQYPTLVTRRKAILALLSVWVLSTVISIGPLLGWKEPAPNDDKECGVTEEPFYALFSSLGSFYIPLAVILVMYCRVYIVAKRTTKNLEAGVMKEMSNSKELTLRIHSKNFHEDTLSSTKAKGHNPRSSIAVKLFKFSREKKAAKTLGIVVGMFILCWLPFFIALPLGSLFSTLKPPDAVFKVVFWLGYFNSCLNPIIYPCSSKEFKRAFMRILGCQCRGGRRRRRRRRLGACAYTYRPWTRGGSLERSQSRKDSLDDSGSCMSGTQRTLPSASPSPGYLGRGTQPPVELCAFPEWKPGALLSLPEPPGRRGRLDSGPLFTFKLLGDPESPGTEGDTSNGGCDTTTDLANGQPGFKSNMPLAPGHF
T1 sequence (P23944 whole entry): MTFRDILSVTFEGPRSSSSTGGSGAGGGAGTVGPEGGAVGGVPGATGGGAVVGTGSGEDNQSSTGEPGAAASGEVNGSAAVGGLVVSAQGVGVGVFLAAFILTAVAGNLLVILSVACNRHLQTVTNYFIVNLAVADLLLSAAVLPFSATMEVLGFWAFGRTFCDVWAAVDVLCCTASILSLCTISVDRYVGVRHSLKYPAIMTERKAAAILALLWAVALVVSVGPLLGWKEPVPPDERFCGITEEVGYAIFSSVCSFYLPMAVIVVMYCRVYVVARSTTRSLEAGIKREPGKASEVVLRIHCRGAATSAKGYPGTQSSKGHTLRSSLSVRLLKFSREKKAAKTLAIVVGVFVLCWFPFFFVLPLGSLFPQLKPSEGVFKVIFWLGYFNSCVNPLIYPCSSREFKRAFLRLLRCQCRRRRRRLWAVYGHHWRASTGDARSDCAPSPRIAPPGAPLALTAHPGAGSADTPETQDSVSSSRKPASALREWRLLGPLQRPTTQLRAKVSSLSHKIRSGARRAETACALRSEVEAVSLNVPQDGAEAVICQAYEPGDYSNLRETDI
T1 sequence (P43140 whole entry): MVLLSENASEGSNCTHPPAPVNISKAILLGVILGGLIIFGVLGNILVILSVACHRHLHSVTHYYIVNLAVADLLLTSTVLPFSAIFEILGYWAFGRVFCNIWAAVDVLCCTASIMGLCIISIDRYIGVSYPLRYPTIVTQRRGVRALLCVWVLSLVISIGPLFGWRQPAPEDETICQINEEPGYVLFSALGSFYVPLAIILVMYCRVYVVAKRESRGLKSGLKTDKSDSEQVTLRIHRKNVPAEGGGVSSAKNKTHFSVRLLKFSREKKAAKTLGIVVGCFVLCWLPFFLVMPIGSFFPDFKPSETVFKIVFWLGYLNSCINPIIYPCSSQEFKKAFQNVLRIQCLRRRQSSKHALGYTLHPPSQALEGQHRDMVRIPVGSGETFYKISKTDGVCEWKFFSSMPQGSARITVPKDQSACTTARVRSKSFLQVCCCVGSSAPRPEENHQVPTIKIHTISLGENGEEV

[3] = species on record: Rattus norvegicus; assay: Inhibition of conditioned avoidance response (CAR); format: functional
Method in brief: (§1)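 Rats trained to avoid an electric shock, test compound given orally, and block of the conditioned avoidance response scored. ED50 (mg/kg, po) with fiducial limits by the method of Berkson.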

[4] = species on record: Rattus norvegicus; assay: Compound was tested for inhibition of conditioned avoidance response (CAR ); format: functional; method in brief: as §1
[5] = species on record: Rattus norvegicus; assay: Compound was tested for its ability to induce catalepsy in rats.; format: functional
Method in brief: (§2)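 Catalepsy was induced in rats with orally dosed compound as a predictor of extrapyramidal liability. ED50 (mg/kg, po) with fiducial limits by Berkson's method.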

[6] = species on record: Rattus norvegicus; assay: Compound was tested for the inhibition of apomorphine-induced stereotype; format: functional
Method in brief: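 In rats, oral test compound was scored for block of apomorphine-induced stereotypy as an in vivo dopamine-system measure. ED50 (mg/kg, po) and fiducial limits by Berkson's method.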

[7] = Lethal dose after peroral administration in mouse; format: toxicity, organism-based; conditions: in vivo, po
[8] = test system: Mus musculus; assay: Compound was tested for inhibition of spontaneous motor activity in mouse when administered perorally; format: functional; conditions: po
[9] = test system: Rattus norvegicus; assay: Compound was tested for inhibition of spontaneous motor activity in rat when administered perorally; format: functional; conditions: po
[10] = test system: Mus musculus; assay: Compound was tested for inhibition of norepinephrine lethality in mouse when administered perorally; format: functional; conditions: po
Method in brief: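 Groups of 10 nonfasted male mice dosed orally with test compound (initial 100 mg/kg) or vehicle (distilled H2O or 0.5% methocel). Active compounds retested at lower doses, 10 mice/dose, for dose response. ED50 by Berkson's method.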

[11] = species on record: Rattus norvegicus; assay: Compound was tested for its ability to induce catalepsy in rats; format: functional; method in brief: as §2

D(2) dopamine receptor, sequence (P61169 whole entry): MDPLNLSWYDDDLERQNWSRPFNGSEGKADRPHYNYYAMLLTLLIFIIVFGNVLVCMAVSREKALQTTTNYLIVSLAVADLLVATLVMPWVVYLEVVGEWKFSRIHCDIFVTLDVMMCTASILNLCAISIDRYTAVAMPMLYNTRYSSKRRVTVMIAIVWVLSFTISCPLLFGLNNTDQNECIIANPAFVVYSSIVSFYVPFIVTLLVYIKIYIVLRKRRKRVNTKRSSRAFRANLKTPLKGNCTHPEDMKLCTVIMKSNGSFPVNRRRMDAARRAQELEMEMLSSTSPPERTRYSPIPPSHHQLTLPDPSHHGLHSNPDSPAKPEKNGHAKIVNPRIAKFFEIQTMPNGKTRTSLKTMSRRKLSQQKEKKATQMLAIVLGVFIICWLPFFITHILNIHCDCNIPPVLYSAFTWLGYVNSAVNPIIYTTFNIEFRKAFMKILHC

Question: With O=C1CSC(=O)N1CCCCN1CCN(c2noc3ccc(Cl)cc23)CC1 as the molecule, how does the IC50 [1] read?
Answer: 0.44 µM

Question: What about the IC50 [2] of the same molecule?
Answer: 0.033 µM

Question: What about the ED50 [3] of the same molecule?
Answer: > 100 mg/kg

Question: Which IC50 [1] does the source give for O=C1CC2(CCCC2)CC(=O)N1CCCCN1CCN(c2noc3cc(Cl)ccc23)CC1 here?
Answer: 0.059 µM

Question: What about the IC50 [2] of the same molecule?
Answer: 0.005 µM

Question: What about the ED50 [3] of the same molecule?
Answer: 26 mg/kg

Question: Which results are given for Cl.c1ccc2c(N3CCNCC3)nsc2c1?
Answer: IC50 [1]: > 1 µM; IC50 [2]: 0.51 µM; ED50 [3]: > 100 mg/kg

Question: Which results are given for Cl.O=C1SC2(CCCC2)C(=O)N1CCCCN1CCN(c2nsc3ccccc23)CC1?
Answer: ED50 [4]: 11.6 mg/kg; IC50 [1]: 0.042 µM; ED50 [5]: 45 mg/kg; IC50 [2]: 0.009 µM

Question: For CN(C)CCCN1c2ccccc2Sc2ccc(Cl)cc21 [CHLORPROMAZINE], which ED50 [6] is on record?
Answer: 9.6 mg/kg

Question: What about the LD50 [7] of the same molecule?
Answer: 250 mg/kg

Question: And the ED50 [8]?
Answer: 3.6 mg/kg

Question: What about the ED50 [5] of the same molecule?
Answer: 4.1 mg/kg

Question: And the ED50 [9]?
Answer: 17.2 mg/kg

Question: And the ED50 [10]?
Answer: 2.72 mg/kg

Question: What does the source list for CC1(C)CC(=O)N(CCCCN2CCN(c3nsc4ccccc34)CC2)C(=O)C1?
Answer: ED50 [4]: 4.1 mg/kg; ED50 [6]: 4.8 mg/kg; IC50 [1]: 0.023 µM; ED50 [5]: 15.2 mg/kg; IC50 [2]: 0.004 µM

Question: What does the source list for CC1CN(c2nsc3ccccc23)CCN1CCCCN1C(=O)CC2(CCCC2)CC1=O (configuration not stated)?
Answer: IC50 [1]: 0.203 µM; ED50 [3]: > 100 mg/kg

Question: What does the source list for O=C1SC2(CCCC2)C(=O)N1CCCCN1CCCN(c2noc3ccccc23)CC1?
Answer: IC50 [1]: > 1 µM; ED50 [3]: > 100 mg/kg

Question: Which results are given for O=C1CSC(=O)N1CCCCN1CCN(c2noc3ccccc23)CC1?
Answer: IC50 [1]: 0.24 µM; ED50 [5]: 11.7 mg/kg; IC50 [2]: 0.001 µM; ED50 [3]: 8.3 mg/kg

Question: Which results are given for O=C1CC2(CCCC2)CC(=O)N1CCCCN1CCCN(c2nsc3ccccc23)CC1?
Answer: IC50 [1]: 0.235 µM; ED50 [3]: > 100 mg/kg

Question: What does the source list for Cl.O=C1CSC(=O)N1CCCCN1CCN(c2nsc3ccccc23)CC1?
Answer: ED50 [4]: 27.8 mg/kg; IC50 [1]: 0.053 µM; IC50 [2]: 0.0009 µM

Question: Which results are given for O=C(CCCN1CCN(c2nsc3ccccc23)CC1)c1ccc(F)cc1?
Answer: IC50 [1]: 0.01 µM; IC50 [2]: 0.008 µM; ED50 [3]: 7.4 mg/kg; ED50 [11]: 16.4 mg/kg

Question: For O=C1SC2(CCCC2)C(=O)N1CCCCN1CCN(c2noc3ccccc23)CC1, which IC50 [1] is on record?
Answer: 0.078 µM

Question: And the ED50 [5]?
Answer: 21.5 mg/kg

Question: And the ED50 [3]?
Answer: 8.1 mg/kg

Question: What does the source list for CCCC1(C)CC(=O)N(CCCCN2CCN(c3nsc4ccccc34)CC2)C(=O)C1.Cl?
Answer: ED50 [4]: 24.3 mg/kg; IC50 [1]: 0.055 µM; IC50 [2]: 0.009 µM
